Data taken from ChEMBL document CHEMBL1125826, “Synthesis and biological activity of 5-amino- and 5-hydroxyquinolones, and the overwhelming influence of the remote N1-substituent in determining the structure-activity relationship” (1991).
≈ marks a conversion by molar mass, not a printed value.

Key:
Type in all cases: functional
[1] = target: DNA gyrase (Escherichia coli) (UniProt P0AES6+P0AES4); assay: Minimum inhibitory concentration against Escherichia coli DNA-gyrase in supercoiling assay
Enterobacter cloacae = assay: Antibacterial activity was determined against gram negative organism, Enterobacter cloacae MA2646; settings: Enterobacter cloacae; read-out: MIC
Escherichia coli [2] = assay: Antibacterial activity was determined against gram negative organism, Escherichia coli vogel; settings: Escherichia coli; read-out: MIC
In short: (§1)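 MIC (µg/mL) by standard microtitration against a panel of 10 Gram-positive and Gram-negative organisms; values averaged from multiple experiments.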

Escherichia coli [3] = assay: The in vivo potency was determined in female charles river CD-1 mice infected with Escherichia coli after peroral administration; settings: for ED50: Escherichia coli, po, read-out: PD50
In short: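 Acute lethal systemic infection in female CD-1 mice, 16 mice per route; single dose given orally by gavage at the time of challenge; median protective dose (PD50, mg/kg) determined.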

Escherichia coli [4] = assay: The in vivo potency was determined in female charles river CD-1 mice infected with Escherichia coli after sc administration; settings: Escherichia coli, sc; read-out: PD50
In short: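 Acute lethal systemic infection in female CD-1 mice, 16 mice per route; single subcutaneous dose given at the time of challenge; median protective dose (PD50, mg/kg) determined.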

Bacteria [5] = assay: MIC ratio measured as the mean MICs of gram-negative bacteria
In short: (§2)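 Geometric mean of the microtitration MICs (µg/mL) over the Gram-negative organisms, and separately over the Gram-positive organisms, of the 10-strain panel; individual MICs averaged from multiple experiments.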

Bacteria [6] = assay: MIC ratio measured as the mean MICs of gram-positive bacteria; in short: as §2
Klebsiella pneumoniae = assay: Antibacterial activity was determined against gram negative organism, Klebsiella pneumoniae MGH-2; settings: Klebsiella pneumoniae; read-out: MIC; in short: as §1
Pseudomonas aeruginosa = assay: Antibacterial activity was determined against gram negative organism, Pseudomonas aeruginosa UI-18; settings: Pseudomonas aeruginosa; read-out: MIC; in short: as §1
Bacteria [7] = assay: Antibacterial activity was determined against gram negative organism, Providencia rettgeri. M1771; settings: Bacteria; read-out: MIC; in short: as §1
Staphylococcus aureus [8] = assay: Antibacterial activity was determined against gram positive organism, Staphylococcus aureus H228; settings: Staphylococcus aureus; read-out: MIC; in short: as §1
Streptococcus pneumoniae = assay: Antibacterial activity was determined against gram positive organism, Streptococcus pneumoniae SV-1; settings: Streptococcus pneumoniae; read-out: MIC; in short: as §1
Enterococcus faecalis = assay: Antibacterial activity was determined against gram positive organism, Streptococcus faecalis MGH-2; settings: Enterococcus faecalis; read-out: MIC; in short: as §1
Staphylococcus aureus [9] = assay: Antibacterial activity was determined against gram positive organism, Staphylococcus aureus UC76; in short: as §1
Streptococcus pyogenes = assay: Antibacterial activity was determined against gram positive organism, Streptococcus pyogenes C203; settings: Streptococcus pyogenes; read-out: MIC; in short: as §1
[10] = Staphylococcus aureus, read-out: MIC

Row | SMILES | MIC [1] [µg/mL] | MIC (Enterobacter cloacae) [µg/mL] | MIC (Escherichia coli [2]) [µg/mL] | ED50 (Escherichia coli [3]) [mg/kg] | ED50 (Escherichia coli [4]) [mg/kg] | Geometric mean MIC over Gram-negative bacteria (µg/mL) (Bacteria [5]) | Geometric mean MIC over Gram-positive bacteria (µg/mL) (Bacteria [6]) | MIC (Klebsiella pneumoniae) [µg/mL] | MIC (Pseudomonas aeruginosa) [µg/mL] | MIC (Bacteria [7]) [µg/mL] | MIC (Staphylococcus aureus [8]) [µg/mL] | MIC (Streptococcus pneumoniae) [µg/mL] | MIC (Enterococcus faecalis) [µg/mL] | MIC (Staphylococcus aureus [9]; [10]) [µg/mL] | MIC (Streptococcus pyogenes) [µg/mL] | PD50 (Escherichia coli [3]) [mg/kg] | MIC (Staphylococcus aureus [9]) [µg/mL]
1 | O=C(O)c1cn(C2CC2)c2c(Cl)c(N3CCNCC3)c(F)cc2c1=O | 0.5 (≈ 1.37 µM) | 0.025 (≈ 0.0683 µM) | 0.025 (≈ 0.0683 µM) | 0.8 | 0.4 | 0.066 | 0.13 | 0.05 (≈ 0.137 µM) | 0.4 (≈ 1.09 µM) | 0.1 (≈ 0.273 µM) | 0.1 (≈ 0.273 µM) | 0.1 (≈ 0.273 µM) | 0.4 (≈ 1.09 µM) | 0.05 (≈ 0.137 µM) | 0.2 (≈ 0.547 µM) |  | 
2 | O=C(O)c1cn(C2CC2)c2cc(N3CCNCC3)c(F)c(O)c2c1=O | 1 (≈ 2.88 µM) | 0.05 (≈ 0.144 µM) | 0.025 (≈ 0.072 µM) | 3 | 0.1 |  |  | 0.1 (≈ 0.288 µM) | 0.4 (≈ 1.15 µM) | 0.1 (≈ 0.288 µM) | 3.1 (≈ 8.92 µM) | 0.8 (≈ 2.3 µM) | 0.8 (≈ 2.3 µM) | 0.2 (≈ 0.576 µM) | 0.4 (≈ 1.15 µM) |  | 
3 | CC1CN(c2c(F)cc3c(=O)c(C(=O)O)cn(C4CC4)c3c2F)CC(C)N1 (stereo unspecified) | 2.5 (≈ 6.62 µM) | 0.05 (≈ 0.132 µM) | 0.05 (≈ 0.132 µM) |  | 0.4 | 0.11 | 0.23 | 0.1 (≈ 0.265 µM) | 0.4 (≈ 1.06 µM) | 0.2 (≈ 0.53 µM) | 0.2 (≈ 0.53 µM) | 0.4 (≈ 1.06 µM) | 0.4 (≈ 1.06 µM) | 0.05 (≈ 0.132 µM) | 0.4 (≈ 1.06 µM) | 0.8 | 
4 | Nc1c(F)c(N2CCNCC2)cc2c1c(=O)c(C(=O)O)cn2C1CC1 | 1 (≈ 2.89 µM) | 0.013 (≈ 0.0375 µM) | 0.013 (≈ 0.0375 µM) | 4 | 0.3 | 0.038 | 0.087 | 0.025 (≈ 0.0722 µM) | 0.8 (≈ 2.31 µM) | 0.025 (≈ 0.0722 µM) | 0.1 (≈ 0.289 µM) | 0.1 (≈ 0.289 µM) | 0.1 (≈ 0.289 µM) | 0.025 (≈ 0.0722 µM) | 0.2 (≈ 0.577 µM) |  | 
5 | CC1COc2c(N3CCC(N)C3)c(F)c(N)c3c(=O)c(C(=O)O)cn1c23 (stereo unspecified) | 2.5 (≈ 6.9 µM) | 0.8 (≈ 2.21 µM) | 0.4 (≈ 1.1 µM) | > 100 | 23 | 0.8 | 0.7 | 0.4 (≈ 1.1 µM) | 1.6 (≈ 4.42 µM) | 1.6 (≈ 4.42 µM) | 0.8 (≈ 2.21 µM) | 0.8 (≈ 2.21 µM) | 0.8 (≈ 2.21 µM) | 0.2 (≈ 0.552 µM) | 1.6 (≈ 4.42 µM) |  | 
6 | CC1COc2c(N3CCC(N)C3)c(F)cc3c(=O)c(C(=O)O)cn1c23 (stereo unspecified) | 0.75 (≈ 2.16 µM) | 0.4 (≈ 1.15 µM) | 0.4 (≈ 1.15 µM) | 29 | 2 | 0.46 | 0.53 | 0.4 (≈ 1.15 µM) | 0.4 (≈ 1.15 µM) | 0.8 (≈ 2.3 µM) | 1.6 (≈ 4.61 µM) | 0.8 (≈ 2.3 µM) | 1.6 (≈ 4.61 µM) |  | 0.2 (≈ 0.576 µM) |  | 0.1 (≈ 0.288 µM)
7 | CC1CN(c2c(F)cc3c(=O)c(C(=O)O)cn(C4CC4)c3c2F)CCN1 (stereo unspecified) | 1 (≈ 2.75 µM) | 0.05 (≈ 0.138 µM) | 0.025 (≈ 0.0688 µM) | 0.8 | 0.4 | 0.066 | 0.26 | 0.025 (≈ 0.0688 µM) | 0.4 (≈ 1.1 µM) | 0.1 (≈ 0.275 µM) | 0.2 (≈ 0.55 µM) | 0.4 (≈ 1.1 µM) | 0.4 (≈ 1.1 µM) | 0.1 (≈ 0.275 µM) | 0.4 (≈ 1.1 µM) |  | 
8 | CCNCC1CCN(c2cc3c(c(N)c2F)c(=O)c(C(=O)O)cn3C2CC2)C1 (stereo unspecified) | 1 (≈ 2.57 µM) | 0.1 (≈ 0.257 µM) | 0.1 (≈ 0.257 µM) | 90 | 3 | 0.26 | 0.057 | 0.2 (≈ 0.515 µM) | 0.8 (≈ 2.06 µM) | 0.8 (≈ 2.06 µM) | 0.2 (≈ 0.515 µM) | 0.05 (≈ 0.129 µM) | 0.025 (≈ 0.0644 µM) | 0.025 (≈ 0.0644 µM) | 0.1 (≈ 0.257 µM) |  | 
9 | CCNCC1CCN(c2c(F)c(N)c3c(=O)c(C(=O)O)cn(CC)c3c2Cl)C1 (stereo unspecified) | 2.5 (≈ 6.08 µM) | 3.1 (≈ 7.54 µM) | 1.6 (≈ 3.89 µM) |  |  | 6.28 | 1.59 | 6.3 (≈ 15.3 µM) | 25 (≈ 60.8 µM) | 12.5 (≈ 30.4 µM) | 1.6 (≈ 3.89 µM) | 1.6 (≈ 3.89 µM) | 1.6 (≈ 3.89 µM) | 0.4 (≈ 0.974 µM) | 6.3 (≈ 15.3 µM) |  | 
